According to ChEMBL document CHEMBL1926574, “Synthesis and biological evaluation of a new series of 1,2,4-triazolo[1,5-a]-1,3,5-triazines as human A(2A) adenosine receptor antagonists with improved water solubility” (J Med Chem, 2011):

target: T1, Adenosine receptor A1 (Homo sapiens, UniProt P30542); assay: Displacement of [3H]DPCPX from human adenosine A1 receptor expressed in HEK293 cells by scintillation counting; format: cell-based
T1 sequence (P30542 whole entry): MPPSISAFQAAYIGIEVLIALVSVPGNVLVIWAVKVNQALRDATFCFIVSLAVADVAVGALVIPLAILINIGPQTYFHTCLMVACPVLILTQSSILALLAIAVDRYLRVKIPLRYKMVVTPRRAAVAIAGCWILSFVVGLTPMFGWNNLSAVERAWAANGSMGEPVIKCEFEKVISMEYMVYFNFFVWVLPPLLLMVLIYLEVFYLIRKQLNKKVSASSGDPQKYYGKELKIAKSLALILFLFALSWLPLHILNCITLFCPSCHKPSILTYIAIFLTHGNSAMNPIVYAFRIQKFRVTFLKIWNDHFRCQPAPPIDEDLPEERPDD

| SMILES | Ki [nM] |
| --- | --- |
| Nc1nc(N2CCCC2)nc2nc(-c3ccco3)nn12 | 1940 |
| CC(C)(C)OC(=O)NCC1CCC(CNc2nc(N)n3nc(-c4ccco4)nc3n2)CC1 (stereo unspecified) | 3890 |
| Nc1nc(NC(=O)c2ccccc2)n2nc(-c3ccco3)nc2n1 | 1800 |
| Nc1nc(N2CCN(Cc3ccc(Cl)cc3)CC2)nc2nc(-c3ccco3)nn12 | 220 |
| Nc1nc(N2CCN(C(=O)C(c3ccccc3)c3ccccc3)CC2)nc2nc(-c3ccco3)nn12 | 7470 |
| CC(C)(C)OC(=O)NCCCNc1nc(N)n2nc(-c3ccco3)nc2n1 | 344 |
| CC(C)(C)OC(=O)NCCOCCOCCNc1nc(N)n2nc(-c3ccco3)nc2n1 | 1580 |
| Nc1nc(N2CCN(Cc3ccccc3)CC2)nc2nc(-c3ccco3)nn12 | 978 |
| CC(C)(C)OC(=O)NCCCCCNc1nc(N)n2nc(-c3ccco3)nc2n1 | 963 |
| Nc1nc(N2CCN(Cc3ccc(F)cc3)CC2)nc2nc(-c3ccco3)nn12 | 655 |
| NCCCCCNc1nc(N)n2nc(-c3ccco3)nc2n1 | 2950 |
| Nc1nc(N2CCN(C(=O)Cc3ccccc3)CC2)nc2nc(-c3ccco3)nn12 | 3510 |
| Nc1nc(N)n2nc(-c3ccco3)nc2n1 | 1410 |

target: T2, Adenosine receptor A1 (Homo sapiens) (UniProt P30542); assay: Displacement of [3H]DPCPX from human adenosine A1 receptor expressed in HEK293 cells at 10 uM by scintillation counting; format: cell-based
T2 sequence (whole entry): T1 sequence (P30542 whole entry)

| SMILES | Activity [%] |
| --- | --- |
| CC(C)(C)C(=O)N1CCN(c2nc(N)n3nc(-c4ccco4)nc3n2)CC1 | 38.7 |
| NCCNc1nc(N)n2nc(-c3ccco3)nc2n1 | 35.8 |
| COC(=O)CCC(=O)N1CCN(c2nc(N)n3nc(-c4ccco4)nc3n2)CC1 | 19.4 |
| Nc1nc(N2CCN(C(=O)C(Cl)Cl)CC2)nc2nc(-c3ccco3)nn12 | 34.6 |
| CCCCC(=O)N1CCN(c2nc(N)n3nc(-c4ccco4)nc3n2)CC1 | 10.8 |
| Nc1nc(N2CCNCC2)nc2nc(-c3ccco3)nn12 | 28.6 |
| O=C(Nc1nc(Oc2ccccc2)nc2nc(-c3ccco3)nn12)c1ccccc1 | 26.2 |
| Nc1nc(N2CCN(C(=O)c3cccc4ccccc34)CC2)nc2nc(-c3ccco3)nn12 | 4.9 |
| NCCCNc1nc(N)n2nc(-c3ccco3)nc2n1 | 44.3 |

target: Adenosine receptor A2a (Homo sapiens, UniProt P29274); assay: Displacement of [3H]ZM241385 from human adenosine A2A receptor expressed in HEK293 cells by scintillation counting; format: cell-based
Sequence (P29274 whole entry): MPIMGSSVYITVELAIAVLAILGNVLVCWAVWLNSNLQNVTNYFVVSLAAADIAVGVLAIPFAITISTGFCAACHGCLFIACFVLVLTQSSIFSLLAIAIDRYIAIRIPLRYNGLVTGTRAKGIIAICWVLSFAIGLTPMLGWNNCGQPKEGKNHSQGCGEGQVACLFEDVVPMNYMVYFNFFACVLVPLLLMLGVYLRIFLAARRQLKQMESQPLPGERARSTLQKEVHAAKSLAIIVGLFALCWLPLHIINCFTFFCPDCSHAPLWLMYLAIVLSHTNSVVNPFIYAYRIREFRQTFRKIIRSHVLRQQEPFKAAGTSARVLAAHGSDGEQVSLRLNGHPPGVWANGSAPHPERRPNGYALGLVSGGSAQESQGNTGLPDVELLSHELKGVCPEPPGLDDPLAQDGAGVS

| SMILES | Ki [nM] |
| --- | --- |
| CC(C)(C)C(=O)N1CCN(c2nc(N)n3nc(-c4ccco4)nc3n2)CC1 | 58.4 |
| Nc1nc(N2CCCC2)nc2nc(-c3ccco3)nn12 | 59.1 |
| NCCNc1nc(N)n2nc(-c3ccco3)nc2n1 | 567 |
| COC(=O)CCC(=O)N1CCN(c2nc(N)n3nc(-c4ccco4)nc3n2)CC1 | 66.2 |
| CC(C)(C)OC(=O)NCC1CCC(CNc2nc(N)n3nc(-c4ccco4)nc3n2)CC1 (stereo unspecified) | 69.7 |
| Nc1nc(N2CCN(C(=O)C(Cl)Cl)CC2)nc2nc(-c3ccco3)nn12 | 282 |
| CCCCC(=O)N1CCN(c2nc(N)n3nc(-c4ccco4)nc3n2)CC1 | 124 |
| Nc1nc(NC(=O)c2ccccc2)n2nc(-c3ccco3)nc2n1 | 44.1 |
| Nc1nc(N2CCNCC2)nc2nc(-c3ccco3)nn12 | 153 |
| Nc1nc(N2CCN(Cc3ccc(Cl)cc3)CC2)nc2nc(-c3ccco3)nn12 | 102 |
| Nc1nc(N2CCN(C(=O)C(c3ccccc3)c3ccccc3)CC2)nc2nc(-c3ccco3)nn12 | 92.9 |
| CC(C)(C)OC(=O)NCCCNc1nc(N)n2nc(-c3ccco3)nc2n1 | 38.6 |
| CC(C)(C)OC(=O)NCCOCCOCCNc1nc(N)n2nc(-c3ccco3)nc2n1 | 17.8 |
| Nc1nc(N2CCN(Cc3ccccc3)CC2)nc2nc(-c3ccco3)nn12 | 20.6 |
| CC(C)(C)OC(=O)NCCCCCNc1nc(N)n2nc(-c3ccco3)nc2n1 | 44.7 |
| Nc1nc(N2CCN(Cc3ccc(F)cc3)CC2)nc2nc(-c3ccco3)nn12 | 52.3 |
| O=C(Nc1nc(Oc2ccccc2)nc2nc(-c3ccco3)nn12)c1ccccc1 | 1000 |
| Nc1nc(N2CCN(C(=O)c3cccc4ccccc34)CC2)nc2nc(-c3ccco3)nn12 | 7680 |
| NCCCCCNc1nc(N)n2nc(-c3ccco3)nc2n1 | 90.1 |
| Nc1nc(N2CCN(C(=O)Cc3ccccc3)CC2)nc2nc(-c3ccco3)nn12 | 94.8 |
| NCCCNc1nc(N)n2nc(-c3ccco3)nc2n1 | 270 |
| Nc1nc(N)n2nc(-c3ccco3)nc2n1 | 160 |

target: T3, Adenosine receptor A3 (Homo sapiens) (UniProt P0DMS8); assay: Displacement of [I125]I-AB-MECA from human adenosine A3 receptor expressed in CHO cells at 10 uM by scintillation counting; format: cell-based
T3 sequence (whole entry): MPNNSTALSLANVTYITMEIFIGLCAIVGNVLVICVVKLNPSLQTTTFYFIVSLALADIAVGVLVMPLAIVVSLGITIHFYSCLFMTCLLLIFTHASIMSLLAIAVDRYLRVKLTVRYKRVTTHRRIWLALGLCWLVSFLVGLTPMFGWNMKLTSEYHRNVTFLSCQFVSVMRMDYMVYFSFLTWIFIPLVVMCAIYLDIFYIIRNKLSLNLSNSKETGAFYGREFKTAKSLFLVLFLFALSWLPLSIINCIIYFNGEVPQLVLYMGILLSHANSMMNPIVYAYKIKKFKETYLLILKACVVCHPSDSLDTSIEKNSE

| SMILES | Activity [%] |
| --- | --- |
| CC(C)(C)C(=O)N1CCN(c2nc(N)n3nc(-c4ccco4)nc3n2)CC1 | 32.3 |
| Nc1nc(N2CCCC2)nc2nc(-c3ccco3)nn12 | 75 |
| NCCNc1nc(N)n2nc(-c3ccco3)nc2n1 | 30.8 |
| COC(=O)CCC(=O)N1CCN(c2nc(N)n3nc(-c4ccco4)nc3n2)CC1 | 37.2 |
| CC(C)(C)OC(=O)NCC1CCC(CNc2nc(N)n3nc(-c4ccco4)nc3n2)CC1 (stereo unspecified) | 75.5 |
| Nc1nc(N2CCN(C(=O)C(Cl)Cl)CC2)nc2nc(-c3ccco3)nn12 | 33.6 |
| CCCCC(=O)N1CCN(c2nc(N)n3nc(-c4ccco4)nc3n2)CC1 | 56.2 |
| Nc1nc(NC(=O)c2ccccc2)n2nc(-c3ccco3)nc2n1 | 67.2 |
| Nc1nc(N2CCNCC2)nc2nc(-c3ccco3)nn12 | 29.9 |
| Nc1nc(N2CCN(Cc3ccc(Cl)cc3)CC2)nc2nc(-c3ccco3)nn12 | 66.8 |
| Nc1nc(N2CCN(C(=O)C(c3ccccc3)c3ccccc3)CC2)nc2nc(-c3ccco3)nn12 | 40.6 |
| CC(C)(C)OC(=O)NCCCNc1nc(N)n2nc(-c3ccco3)nc2n1 | 77.3 |
| CC(C)(C)OC(=O)NCCOCCOCCNc1nc(N)n2nc(-c3ccco3)nc2n1 | 74 |
| Nc1nc(N2CCN(Cc3ccccc3)CC2)nc2nc(-c3ccco3)nn12 | 71.9 |
| CC(C)(C)OC(=O)NCCCCCNc1nc(N)n2nc(-c3ccco3)nc2n1 | 68.6 |
| Nc1nc(N2CCN(Cc3ccc(F)cc3)CC2)nc2nc(-c3ccco3)nn12 | 71.3 |
| O=C(Nc1nc(Oc2ccccc2)nc2nc(-c3ccco3)nn12)c1ccccc1 | 32.3 |
| Nc1nc(N2CCN(C(=O)c3cccc4ccccc34)CC2)nc2nc(-c3ccco3)nn12 | 31.1 |
| NCCCCCNc1nc(N)n2nc(-c3ccco3)nc2n1 | 49.9 |
| Nc1nc(N2CCN(C(=O)Cc3ccccc3)CC2)nc2nc(-c3ccco3)nn12 | 64.5 |
| NCCCNc1nc(N)n2nc(-c3ccco3)nc2n1 | 40.5 |
| Nc1nc(N)n2nc(-c3ccco3)nc2n1 | 36.4 |

target: T4, Adenosine receptor A2b (Homo sapiens, UniProt P29275); assay: Antagonist activity at human recombinant adenosine A2B receptor expressed in CHO cells assessed as inhibition of NECA-stimulated adenylyl cyclase activity; format: functional, cell-based
T4 sequence (P29275 whole entry): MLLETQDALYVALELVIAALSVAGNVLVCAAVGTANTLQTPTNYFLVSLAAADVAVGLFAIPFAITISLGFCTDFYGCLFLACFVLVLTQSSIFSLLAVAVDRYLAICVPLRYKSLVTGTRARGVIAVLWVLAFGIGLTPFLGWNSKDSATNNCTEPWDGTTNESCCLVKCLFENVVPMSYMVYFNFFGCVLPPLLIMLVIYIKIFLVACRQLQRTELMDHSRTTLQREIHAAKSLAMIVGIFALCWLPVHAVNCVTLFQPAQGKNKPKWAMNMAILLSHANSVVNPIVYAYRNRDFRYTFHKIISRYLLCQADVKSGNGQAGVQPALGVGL
Outline: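 Membranes from CHO cells stably expressing the hA2B receptor were incubated 20 min with about 150,000 cpm [α-32P]ATP, without EGTA and NaCl. The read-out was antagonist concentration-dependent inhibition of NECA-stimulated adenylyl cyclase. IC50 was calculated with the Hill equation.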

| SMILES | IC50 [nM] |
| --- | --- |
| CC(C)(C)C(=O)N1CCN(c2nc(N)n3nc(-c4ccco4)nc3n2)CC1 | > 100000 |
| Nc1nc(N2CCCC2)nc2nc(-c3ccco3)nn12 | > 30000 |
| NCCNc1nc(N)n2nc(-c3ccco3)nc2n1 | > 100000 |
| COC(=O)CCC(=O)N1CCN(c2nc(N)n3nc(-c4ccco4)nc3n2)CC1 | > 100000 |
| CC(C)(C)OC(=O)NCC1CCC(CNc2nc(N)n3nc(-c4ccco4)nc3n2)CC1 (stereo unspecified) | 7140 |
| Nc1nc(N2CCN(C(=O)C(Cl)Cl)CC2)nc2nc(-c3ccco3)nn12 | > 100000 |
| CCCCC(=O)N1CCN(c2nc(N)n3nc(-c4ccco4)nc3n2)CC1 | > 100000 |
| Nc1nc(NC(=O)c2ccccc2)n2nc(-c3ccco3)nc2n1 | 7060 |
| Nc1nc(N2CCNCC2)nc2nc(-c3ccco3)nn12 | > 30000 |
| Nc1nc(N2CCN(Cc3ccc(Cl)cc3)CC2)nc2nc(-c3ccco3)nn12 | > 30000 |
| Nc1nc(N2CCN(C(=O)C(c3ccccc3)c3ccccc3)CC2)nc2nc(-c3ccco3)nn12 | > 100000 |
| CC(C)(C)OC(=O)NCCCNc1nc(N)n2nc(-c3ccco3)nc2n1 | 20600 |
| CC(C)(C)OC(=O)NCCOCCOCCNc1nc(N)n2nc(-c3ccco3)nc2n1 | > 10000 |
| Nc1nc(N2CCN(Cc3ccccc3)CC2)nc2nc(-c3ccco3)nn12 | > 30000 |
| CC(C)(C)OC(=O)NCCCCCNc1nc(N)n2nc(-c3ccco3)nc2n1 | > 10000 |
| Nc1nc(N2CCN(Cc3ccc(F)cc3)CC2)nc2nc(-c3ccco3)nn12 | > 10000 |
| O=C(Nc1nc(Oc2ccccc2)nc2nc(-c3ccco3)nn12)c1ccccc1 | > 10000 |
| Nc1nc(N2CCN(C(=O)c3cccc4ccccc34)CC2)nc2nc(-c3ccco3)nn12 | > 100000 |
| NCCCCCNc1nc(N)n2nc(-c3ccco3)nc2n1 | > 10000 |
| Nc1nc(N2CCN(C(=O)Cc3ccccc3)CC2)nc2nc(-c3ccco3)nn12 | > 100000 |
| NCCCNc1nc(N)n2nc(-c3ccco3)nc2n1 | > 30000 |
| Nc1nc(N)n2nc(-c3ccco3)nc2n1 | 11100 |

species on record: Homo sapiens; assay: Selectivity ratio of Ki for human adenosine A1 receptor to Ki for human adenosine A2A receptor

| SMILES | Ratio Ki |
| --- | --- |
| Nc1nc(N2CCCC2)nc2nc(-c3ccco3)nn12 | 33 |
| CC(C)(C)OC(=O)NCC1CCC(CNc2nc(N)n3nc(-c4ccco4)nc3n2)CC1 (stereo unspecified) | 56 |
| Nc1nc(NC(=O)c2ccccc2)n2nc(-c3ccco3)nc2n1 | 40 |
| Nc1nc(N2CCN(Cc3ccc(Cl)cc3)CC2)nc2nc(-c3ccco3)nn12 | 2.1 |
| Nc1nc(N2CCN(C(=O)C(c3ccccc3)c3ccccc3)CC2)nc2nc(-c3ccco3)nn12 | 80 |
| CC(C)(C)OC(=O)NCCCNc1nc(N)n2nc(-c3ccco3)nc2n1 | 9 |
| CC(C)(C)OC(=O)NCCOCCOCCNc1nc(N)n2nc(-c3ccco3)nc2n1 | 89 |
| Nc1nc(N2CCN(Cc3ccccc3)CC2)nc2nc(-c3ccco3)nn12 | 47.5 |
| CC(C)(C)OC(=O)NCCCCCNc1nc(N)n2nc(-c3ccco3)nc2n1 | 21.5 |
| Nc1nc(N2CCN(Cc3ccc(F)cc3)CC2)nc2nc(-c3ccco3)nn12 | 12.5 |
| NCCCCCNc1nc(N)n2nc(-c3ccco3)nc2n1 | 33 |
| Nc1nc(N2CCN(C(=O)Cc3ccccc3)CC2)nc2nc(-c3ccco3)nn12 | 37 |
| Nc1nc(N)n2nc(-c3ccco3)nc2n1 | 9 |
